# High-throughput results: PubChem, several laboratories
# The list is not random: actives were taken first. Their share in the collection is about 1.2%.
# CR mimetic SO: caloric restriction mimetics inhibiting age-related superoxide in yeast; hit rate 0.18% among 330,000; S. cerevisiae aged cells, superoxide DHE fluorescence; hits give low values; superoxide response (% of plate mean), % at 10 µM;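 active = superoxide response under a set limit, about three screen SD below normal, cut at about 65% in these data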;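 also: yeast aged for seven days with compound at 30 °C before DHE staining; 100% = average MFI of all compound-treated wells on the plate with controls excluded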
# proCasp3 act: activates human procaspase-3 | activation, % at 8.5 µM | AID 463141 | hit rate 0.11% among 330,000 | recombinant procaspase-3 D3A, Ac-DEVD-pNA absorbance 405 nm;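 active = activation above the mean of all tested compounds plus 3 SD, cut at about 21% in these data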;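 also: 0% = DMSO alone and 100% = DMSO wells spiked with extra 5 µM PC-3 D3A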
#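 Technique: 405 nm absorbance of p-nitroaniline, reads at 0 and 120 min; Test system: Procaspase-3 D3A mutant; Incubation: 1 h enzyme-compound preincubation, then 2 h substrate reaction, 25 °C; Repeats: singlicate, each compound tested once; Benchmarks: low control DMSO wells, high control DMSO plus 5 µM PC-3 D3A.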
# ARFGAP1 inhibitor: inhibitors of rat ARFGAP1; hit rate 0.26% among 360,000; AID 651572; Arfgap1-stimulated ARF1 GTP hydrolysis, GDP FP detection; inhibition, % at 16.5 µM;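 active = inhibition above a per-plate limit, mean inhibition of low control wells plus 3 SD, cut at about 25% in these data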;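 also: 0% = DMSO wells with enzyme and 100% = wells lacking Arfgap1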
# Target sequence (Q62848 1-136 limits assumed): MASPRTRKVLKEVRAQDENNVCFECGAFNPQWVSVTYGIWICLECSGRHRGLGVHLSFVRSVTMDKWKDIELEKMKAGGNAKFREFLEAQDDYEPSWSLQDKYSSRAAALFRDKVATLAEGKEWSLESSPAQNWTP
#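 System: truncated rat Arfgap1 GAP domain / Benchmarks: high control wells lacking Arfgap1, low control full reaction with DMSO / Times: compound-enzyme preincubation 20 min, reaction 120 min, detection 60 min, 25 °C / Repeats: one replicate per compound / Also added: human ARF1(Δ1-17)-GTP substrate / Measured by: Tracer-displacement fluorescence polarization with EDTA stop, 620/688 nm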
# LANA-H2A inh: blocks KSHV LANA binding to histone H2A/H2B; inhibition, % (no concentration beside the values); cell-free LANA-H2A/H2B peptide, fluorescence polarization; Q9QR71; hit rate 0.6% among 320,000; in the data active = inhibition mostly above about 10%, no sharp cut-off; inactive = mostly below about 6.7%
# ASAP1 inh: ASAP1 ArfGAP inhibition; ASAP1-stimulated ARF1 GTP hydrolysis, GDP FP detection; hit rate 0.19% among 360,000; inhibition, % at 16.5 µM; Q9ULH1; in the data active = inhibition above about 25%;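 also: 0% = vehicle with enzyme and substrate and 100% = no enzyme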
# procasp7 counter: counter-screen for procaspase-3 activators: activators of human procaspase-7 | activation, % at 8.5 µM | hit rate 0.093% among 330,000 | P55210 | recombinant procaspase-7, Ac-DEVD-pNA absorbance 405 nm; D23A/D198A/D206A triple mutant, cannot self-cleave; scale: DMSO 0, 5 µM enzyme 100;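 active = percent activation above the screen-wide mean plus 3 SD, cut at about 25% in these data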
# Target sequence (P55210 whole entry D23A/D198A/D206A): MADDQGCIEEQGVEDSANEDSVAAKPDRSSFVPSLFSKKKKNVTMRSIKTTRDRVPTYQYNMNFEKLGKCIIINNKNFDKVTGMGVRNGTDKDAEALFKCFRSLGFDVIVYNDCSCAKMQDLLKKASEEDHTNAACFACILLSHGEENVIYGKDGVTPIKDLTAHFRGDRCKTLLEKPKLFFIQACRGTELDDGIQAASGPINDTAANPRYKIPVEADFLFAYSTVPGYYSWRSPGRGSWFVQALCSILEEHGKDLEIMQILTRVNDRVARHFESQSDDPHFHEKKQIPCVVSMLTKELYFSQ
#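 Assay system – Uncleavable procaspase-7 mutant enzyme · Quantity – 2 µM procaspase-7 mutant as dispensed · Times – 1 h preincubation, 2 h reaction · Dosing – single nominal 8.5 µM compound dose, 0.8% DMSO final · Buffer or medium – Zinc-free 50 mM HEPES buffer, pH 7.4, with NaCl and Triton X-100 · Detection – Epi-absorbance of released pNA at 405 nm, two timepoints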
# * marks the source's active call; other numbers are inactive results; / = no result shown; + = active, no number; ! = a repeat was not active.
SMILES,CR mimetic SO,proCasp3 act,ARFGAP1 inhibitor,LANA-H2A inh,ASAP1 inh,procasp7 counter
O=C(C1=C(O)C(=O)N(c2ccccc2)C1c1ccc([N+](=O)[O-])cc1)c1cccs1 (stereo not drawn),89,7,5,-4,12,-12
CCCCNc1ccc2c(c1)OC[C@H](Cc1ccccc1)NS2(=O)=O,/,/,0,/,-3,/
O=C(C1CC(=O)N(c2ccc(F)cc2)C1)N1CCN(c2ccc(F)cc2)CC1 (stereo not drawn),109,1,-5,5,-6,-9
COCCNc1ncnc2c1cnn2-c1ccc(Cl)cc1,116,-1,4,20*,7,-4
Cc1ccc(S(=O)(=O)N2CCN(C(=O)CC(C)n3cncn3)CC2)cc1C (stereo not drawn),107,1,-16,25*,1,6
N#Cc1ccccc1NC(=O)CSc1nnc(-c2ccncc2)o1,98,4,3,13*,-14,3
N#C/C(=C/c1ccc(N2CCOCC2)o1)c1ccc(Cl)cc1,130,-7,5,10*,4,-14
COc1cc(OC)c(C(=O)COc2ncnc3ccccc23)c(OC)c1,93,2,0,8,-8,2
Cc1cc(C(=O)N/N=C/c2cc(N=Nc3ccccc3)ccc2O)n[nH]1,109,18,/,-2,/,26*
Cc1nn(-c2ccccc2)c(C)c1/C=N/NC(=O)c1cc(C(C)(C)C)[nH]n1,94,4,-4,1,3,3
CCCCCCCCN1C(=O)[C@@H](CC(=O)NCC2CCCCC2)C[C@@]2(C(=O)OC)C1=C[C@H](C(C)(C)C)O[C@@H]2C,/,/,6,/,-8,/
COc1ccc(-c2nn(-c3ccccc3)cc2/C=N/NS(=O)(=O)c2ccccc2)cc1,112,6,11,10*,-5,-8
O=S1(=O)N[C@H](c2ccccc2)COc2cc(Br)ccc21,/,/,7,/,7,/
COc1ccc(CCNC(=O)c2ccc(CS(=O)(=O)c3ccc(Cl)cc3)o2)cc1OC,97,-6,-15,27*,0,-8
Nc1[nH]c(C(=O)c2ccc(Br)cc2)c(-c2ccccc2Cl)c1C(=O)NCCc1c[nH]c2ccccc12,/,/,12,/,11,/
CC(C)(C)C(=O)Nc1ccnn1C1CCN(C(=O)c2ccc(Cl)cc2F)CC1,96,6,5,26*,0,4
COc1ccc(-c2cccc3c4c([nH]c23)[C@@H]2C[C@H]3[C@@H](C(=O)N2CC4)[C@H](C)ON3C)cc1,/,/,-5,/,4,/
CN1CCN(C(=O)c2ccc(-c3ccc(F)c(F)c3)c3ccoc23)CC1,/,/,4,/,12,/
C[C@@H]1CN([C@H](C)CO)C(=O)c2cc(NS(=O)(=O)c3ccccc3)ccc2O[C@@H](C)CCCCO[C@@H]1CN(C)Cc1ccc(Cl)c(Cl)c1,/,/,7,/,12,/
Cn1nc(C(F)(F)F)c2cc(C(=O)NC3CC3)sc21,90,5,-5,-2,1,-2
Cc1ccc(C)c(C(=O)COC(=O)CCCC(=O)Nc2cc(C(F)(F)F)ccc2Cl)c1,106,0,8,12*,2,4
Cc1ccc(/C=C2\C(=N)N3N=C(CC(=O)N4CCOCC4)SC3=NC2=O)o1,125,-1,-4,18*,7,2
Cc1cc(O)cc(=O)n1-c1cccc(C(F)(F)F)c1,/,/,-1,/,-9,/
O=C(c1ccc(O)cc1)c1ccc(O)cc1O,114,8,11,12*,15,-1
CC(=O)NCCCCCCNC(C)=O,108,3,10,31*!,1,7
SMILES,CR mimetic SO,proCasp3 act,ARFGAP1 inhibitor,LANA-H2A inh,ASAP1 inh,procasp7 counter
COc1ccc(C(=O)c2[nH]c(N)c(C(=O)c3c[nH]c4ccccc34)c2-c2ccc(OC)cc2)cc1,/,/,-6,/,3,/
CCOC1=C2CN(S(=O)(=O)c3ccc(C)cc3)[C@@H](c3ccc(CC)cc3)C[C@H]2[C@H]2C(=O)N(c3ccccc3)C(=O)[C@H]2C1,/,/,0,/,-3,/
CCCCNC(=O)C1CCN(C(=O)C2CCN(S(=O)(=O)c3ccc(C)cc3)CC2)CC1,129,-3,-11,13*,0,4
O=[N+]([O-])c1cccc(CSc2nnc(Cc3ccccc3)n2-c2ccc(F)cc2)c1,103,-5,-8,-1,-19,-8
Cc1cc(C)n(-c2ccc(F)cc2)c(=O)c1C#N,101,5,1,0,1,-4
CCOc1ccc(NC(=O)C23CC4CC(C2)CC(c2ccccc2)(C4)C3)cc1,102,2,6,14*,-17,-16
O=C(O)CCCCCCCC(=O)O,103,0,9,31*!,-4,0
COc1ccc(N2CCN(C(=O)CSc3nc4nc(C)cc(C)n4n3)CC2)cc1,87,7,-11,37*,-12,3
CN1CCN(C(=O)CCCN2C(=O)/C(=C/c3ccccc3)SC2=S)CC1,104,-14,9,3,-14,-19
Cc1ccc(OCC(=O)N(C)Cc2ccccc2)c([N+](=O)[O-])n1,104,-3,-3,17*,-4,2
CC1=C/C(=N\NC(=S)Nc2cccnc2)CC(C)(C)C1,/,/,10,/,11,/
CCOc1cc(C(c2c(C)[nH][nH]c2=O)c2c(C)[nH][nH]c2=O)cc(Br)c1OC,100,-6,8,1,-3,-11
CCOC(=O)c1sc2nc(C)nc(NCCc3ccc(S(N)(=O)=O)cc3)c2c1C,102,-3,-3,5,-2,-2
CN1CCN(C(=O)c2cc3c(C(F)(F)F)nn(C)c3s2)CC1,100,1,-4,17*,0,6
O=C1C(=Cc2cccn2-c2ccccc2)C(=O)c2ccccc21,107,-12,-11,127*,1,3
CSc1nsc(SCC(=O)Nc2ccc(C(=O)O)cc2)n1,94,6,8,3,12,8
CCCCCOc1ccc(Br)cc1CSC(=N)N,/,/,2,/,-9,/
O=C(C[C@H]1C/C=C\C[C@@H](Cc2ccc(F)cc2)C(=O)O[C@H](c2ccccc2)CNC1=O)N[C@@H](CO)Cc1ccccc1,117,5,4,0,0,11
O=C(/C=C/c1ccc(F)cc1)N1CC[C@@]2(O)CCCC[C@H]2C1,97,0,-7,4.7*,-5,6
C=CCC[C@H](Cc1ccc(F)cc1)C(=O)O[C@H](CNC(=O)[C@@H](CC=C)CC(=O)N(CCO)Cc1ccccc1)c1ccccc1,100,0,18,71*,-5,3
CCOc1ccc(C(=O)NC(=S)Nc2cc(C)ccn2)cc1[N+](=O)[O-],103,-6,-5,98*,-1,-8
O=C(O)c1cccc(CN2C(=O)SC(Nc3cccc4ccccc34)C2=O)c1 (stereo not drawn),112,-10,-6,4,9,-44
COc1ccc(CC(=O)Nc2cc(F)ccc2F)cc1S(=O)(=O)N1CCOCC1,/,/,2,/,3,/
